Only some compounds are listed: those with a hit (about 3.9% of all), similar ones and a draw of the others.
TAAR1 antagonist – antagonists of human TAAR1 | Q96RJ0 | inhibition, % at 3 µM | actives 1.5% (n = 360,000) | CHO RD-HGA16 TAAR1, Fluo-8 calcium fluorescence, antagonist;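 active = inhibition above a per-plate cutoff, the mean inhibition of test compounds on that plate plus 3 SD, cut at about 49% in these data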
Target sequence (Q96RJ0 whole entry, looked up): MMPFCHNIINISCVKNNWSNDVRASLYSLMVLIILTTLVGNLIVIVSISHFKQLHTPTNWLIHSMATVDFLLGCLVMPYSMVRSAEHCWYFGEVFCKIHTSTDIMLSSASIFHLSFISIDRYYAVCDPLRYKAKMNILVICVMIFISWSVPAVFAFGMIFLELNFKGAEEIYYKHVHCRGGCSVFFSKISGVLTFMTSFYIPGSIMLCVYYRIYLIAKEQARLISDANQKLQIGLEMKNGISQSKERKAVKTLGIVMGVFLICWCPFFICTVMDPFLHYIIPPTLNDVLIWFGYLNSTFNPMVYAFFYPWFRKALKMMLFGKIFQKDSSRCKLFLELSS
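Material: RD-HGA16 CHO cells with stable hTAAR1 and Gα16; Dosing: single nominal final test compound concentration of 3 µM; Schedule: seeding 17-24 h prior, 75-min 37 °C, 30-min RT dye loading; Detection: kinetic Fluo-8 calcium fluorescence measurement; Measure: % inhibition from peak post-agonist over basal fluorescence ratio; Benchmarks: vehicle and agonist controls.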
TMEM16A inh – blocks the mouse calcium-activated chloride channel TMEM16A; actives 1.2% (n = 310,000); HEK293 TMEM16A/YFP iodide influx fluorescence, ionomycin; normalized B-score (activity score, 25-100; higher = stronger inhibition) at 10 µM; Q8BHY3;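 active = ratio plate-corrected score three or more library SD toward inhibition, starting fluorescence score within five deviations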;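 note: score derived from kinetic fluorescence span divided by baseline fluorescence per well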
TAAR1 agonist – agonists of human TAAR1 | Q96RJ0 | CHO RD-HGA16 TAAR1, Fluo-8 calcium fluorescence; vehicle wells 0%, saturating PEA agonist 100% | activation, % at 3 µM | actives 0.99% (n = 360,000);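 active = activation above the mean activation of all test compounds in the run plus 3 SD, cut at about 38% in these data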
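Benchmarks: low control DMSO, high control PEA (EC100); System: CHO RD-HGA16 cells carrying human TAAR1 plus Gα16; Detection: Fluo-8 fluorescence, 5 s baseline then 140 s kinetic read; Schedule: 17-24 h plating, Fluo-8 75 min 37 °C, 30 min RT; Read-out basis: % activation from peak over basal fluorescence ratio, DMSO-to-PEA scaled.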
TMEM16A act – mouse TMEM16A channel activation, primary screen; B-score at 10 µM; HEK293 TMEM16A/YFP-H148Q/I152L, iodide quench fluorescence; stronger effect = lower value; Q8BHY3; actives 0.3% (n = 340,000);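 active = fluorescence-ratio B-score plate-corrected deviation score at least 3 library SD below zero, with starting fluorescence score within 5 deviations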;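 note: channel opened by trigger with iodide after compound preincubation; score built on the fluorescence ratio of max minus min over baseline; more negative score means more quench and so TMEM16A activation or potentiation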
CRFBP-R2 block – CRF-BP/CRF-R2 complex antagonism. HEK293 CRF-R2/CRF-BP, CRF-induced calcium fluorescence. inhibition, % at 11.8 µM. actives 0.59% (n = 350,000). AID 588475;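 active = inhibition of the ligand-induced calcium signal above about 50% at the single tested concentration, limit read from the data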
CRFR2-BP ag – agonists of human CRF-binding protein/CRF-R2 receptor complex | HEK293 CRF-R2/CRF-BP, calcium dye fluorescence (FLIPR); percent of saturating CRF peptide response | activation, % at 13.2 µM | actives 0.46% (n = 350,000) | AID 588473;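 active = activation of at least 50%, plus an integration ratio under a set limit after plate pattern correction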
Large screens that a line does not name were inactive.

CCOc1ccc(/C=C(\C#N)C(=O)NC2CC2)c(OCC)c1	CRFBP-R2 block 80
CCOC(=O)Cc1c(C)nc2c(-c3ccccc3OC)c(C)nn2c1C	none
Oc1ccccc1CNc1ccc(Br)cn1	TAAR1 antagonist 70.8
CCCCCc1c(-c2ccc(F)cc2)ncn1CCc1ccccc1OC	none (no result: TMEM16A inh, TMEM16A act, CRFBP-R2 block, CRFR2-BP ag)
O=C(Nc1ccc(Br)cc1)c1cccc(N2C(=O)C3C4CCC(C4)C3C2=O)c1 (configuration not stated)	TAAR1 antagonist 49
COc1ccc(S(=O)(=O)N2CCC(C(=O)NCc3ccncc3)CC2)cc1C	none
COc1cc(C(=O)Nc2nc(-c3ccc(C)cc3)cs2)ccc1OCC(=O)N1CCOCC1	none
O=C(CCNC(=O)c1ccc(Br)cc1)NNC(=O)c1ccccc1	TAAR1 agonist 40.4 (no result: TMEM16A inh)
CCc1cc(C(=O)N2CCCC(CCC(=O)N3CCN(c4ccccn4)CC3)C2)no1 (configuration not stated)	none
Brc1ccccc1CN1CCN(Cc2c[nH]c3ccccc23)CC1	none
N#Cc1nc(-c2ccccc2)oc1NCc1ccco1	none
N#CCCn1nc(-c2ccc(Br)cc2)cc1Nc1ccccc1NC(=O)C(F)(F)F	TMEM16A inh 100
COc1cc(C(=O)OCCCN=C2NS(=O)(=O)c3ccccc32)cc(OC)c1OC	none
COc1ccccc1CNc1ccc([N+](=O)[O-])cc1C	TMEM16A inh 25
O=C(O)C(Cc1ccccc1)Nc1ccc([N+](=O)[O-])cc1[N+](=O)[O-] (configuration not stated)	CRFBP-R2 block 53
Fc1ccccc1NC(=S)Nn1cnnc1	none
CCCCCCCCCCOC(=O)Cn1c(COc2cccc(C)c2)[n+](C)c2ccccc21	TAAR1 antagonist 65, TMEM16A inh 100, TAAR1 agonist 42
O=C(c1ccco1)N1CCN(C(=S)Nc2cccc([N+](=O)[O-])c2)CC1	none
CCCC(=O)Nc1ccc(Cl)c(NC(=O)c2cccnc2Cl)c1	TAAR1 agonist 39
CN(CC(=O)Nc1cccc(F)c1)C(=O)c1ccccc1OCC(=O)Nc1cccc(C(F)(F)F)c1	TAAR1 antagonist 82
CCCCCN(C(=O)CCC(=O)OCC(=O)c1c(C)cc(C)cc1C)c1c(N)n(CCCC)c(=O)[nH]c1=O	CRFBP-R2 block 52
COc1cccc(/C(O)=C/c2nc3ccc(C(=O)NCCc4cccc(C)c4)cc3[nH]c2=O)c1	none
COC(=O)c1ccc(CSc2nc(-c3ccco3)cc(C(F)(F)F)n2)o1	TMEM16A act -5.1
CC(=O)c1cccc(NC(=O)c2ccc(-c3c(C)noc3C)c3ccoc23)c1	TAAR1 antagonist 64 (no result: TMEM16A inh, TMEM16A act, CRFBP-R2 block, CRFR2-BP ag)
O=C(CN(CC1CCCO1)C(=O)CCC(=O)Nc1ccccn1)NCC1CCCO1 (configuration not stated)	none
C=CCSC1=N/C(=C\c2ccc3c(c2)OCO3)C(=O)S1	none
N#Cc1nc(-c2ccccc2Cl)oc1NCc1ccco1	TMEM16A act -4.7
COc1cc(-c2cc(NC(C)=O)c3ncc(-c4cc(OC)c(OC)c(OC)c4)n3c2)cc(OC)c1OC	none (no result: TMEM16A inh, TMEM16A act, CRFBP-R2 block, CRFR2-BP ag)
CC(C)=CC(=O)N1CCC(N2CCC(C(=O)NCC3CCCO3)CC2)CC1 (configuration not stated)	none
NS(=O)(=O)c1ccc(NC(=O)Nc2ccc(Cl)cc2)cc1	TAAR1 agonist 41
COc1ccc(/C(O)=C/c2nc3ccccc3n(-c3ccccc3)c2=O)cc1	CRFR2-BP ag 132
CCCC(=O)NC(C)c1nc2ccccc2[nH]1 (configuration not stated)	CRFBP-R2 block 58
Cc1ccc(S(=O)(=O)N(C)c2ccc(OCC(=O)Nc3nc4c(ccc5ccccc54)s3)cc2)cc1	none
CCN(c1ccccc1)S(=O)(=O)c1ccc(OC)c(NC(=O)CNCCc2ccccc2)c1	TAAR1 antagonist 55.1
CC(C)NC(=O)C1(C)CSCC(=O)N1CC(F)(F)F (configuration not stated)	none (no result: TMEM16A inh, TMEM16A act, CRFBP-R2 block, CRFR2-BP ag)
CC(C)(NS(=O)(=O)OCC(Cl)(Cl)Cl)c1ccccc1	none
Clc1ccc(Cn2ncc3c(NCc4ccco4)ncnc32)c(Cl)c1	TAAR1 antagonist 53 (no result: TMEM16A act)

Screening data (PubChem BioAssay)
